# Measurements collected from several papers.
# Protocols differ between the studies behind these lines.
# Read-out: microbial growth
Structure (SMILES),organism,assay,test system,conditions,MIC
O=C1NC(=S)S/C1=C\c1ccc(-c2ccc(N(c3ccccc3)c3ccccc3)cc2)cc1,Bacillus cereus,broth dilution,ATCC10876,,1000 µg/mL
C=C[C@@]1(C)C=C2CC[C@@H]3[C@](C)(CCC[C@@]3(C)C(=O)O)[C@H]2CC1,Helicobacter pylori,broth dilution,,,31.2 µg/mL
O=C(O)CN1C(=O)/C(=C/c2ccc(-c3ccc(N(c4ccccc4)c4ccccc4)cc3)cc2)NC1=S,Bacillus cereus,broth dilution,ATCC10876,,125 µg/mL
O=C(Nc1ncc([N+](=O)[O-])s1)c1ccncc1,Helicobacter pylori,broth dilution,26695,27 h,16 µM
Oc1ccc(-c2nc(-c3ccc(Oc4ccccc4)cc3)no2)cc1,Bacillus cereus,broth dilution,ATCC13061,,2 µg/mL
CC1(C)S[C@@H]2[C@H](NC(=O)[C@H](N)c3ccccc3)C(=O)N2[C@H]1C(=O)O,Salmonella enterica,,"F98, TYPHIMURIUM","20 h, pH 7",2 µg/mL
O=C(Nc1ncc([N+](=O)[O-])s1)c1cccnc1,Helicobacter pylori,broth dilution,26695,27 h,4 µM
Cc1cc(NS(=O)(=O)c2ccc(N)cc2)no1,Salmonella enterica,,TYPHIMURIUM,"20 h, pH 5.5",1020 µg/mL
O=C(Nc1ncc([N+](=O)[O-])s1)c1ccncc1F,Helicobacter pylori,broth dilution,26695,27 h,3.7 µM
O=C(O)c1cn(C2CC2)c2cc(N3CCNCC3)c(F)cc2c1=O,Bacillus cereus,broth dilution,ATCC10876,,0.12 µg/mL
COc1cc(-c2cc(=O)c3c(O)cc(O)cc3o2)ccc1O,Helicobacter pylori,broth dilution,,,3.9 µg/mL
O=C(O)CN1C(=O)/C(=C/c2ccc(-c3ccc(N(c4ccccc4)c4ccccc4)cc3)cc2)SC1=S,Bacillus cereus,broth dilution,ATCC10876,,7.8 µg/mL
C[C@@H](O)[C@H]1C(=O)N2C(C(=O)O)=C(S[C@@H]3CN[C@H](C(=O)N(C)C)C3)[C@H](C)[C@H]12,Salmonella enterica,broth dilution,TYPHIMURIUM,clinical isolate,≤ 0.5 µg/mL
CO/N=C(\C(=O)N[C@@H]1C(=O)N2C(C(=O)O)=C(CSC(=O)c3ccco3)CS[C@H]12)c1csc(N)n1,Salmonella enterica,,,"20 h, pH 7.2",1 µg/mL
